{"data": "Experimental data from different studies", "target": "Tyrosine-protein kinase Lck (LCK, Homo sapiens, UniProt P06239)", "note": "Lines come from different studies, so protocols differ."}
{"Structure (SMILES)": "CCCOc1ccc([C@H]2[C@H](C(=O)O)[C@@H](c3ccc4c(c3)OCO4)CN2CC(=O)Nc2c(CC)cccc2CC)cc1", "assay": "cell-free assay, competition with immobilised ligand", "conditions": "1 µM", "remaining binding [%]": 100}
{"Structure (SMILES)": "O=C(c1ccc(Nc2ncc(Cl)c(-c3ccc(Cl)s3)n2)cc1)N1CCC(N2CCCC2)CC1", "assay": "binding, competition with immobilised ligand", "conditions": "1 µM", "remaining binding [%]": 32}
{"Structure (SMILES)": "CN([C@@H]1CCc2c(CC(=O)O)c3cc(S(C)(=O)=O)ccc3n2C1)S(=O)(=O)c1ccc(F)cc1", "assay": "cell-free assay, competition with immobilised ligand", "conditions": "1 µM", "remaining binding [%]": 100}
{"Structure (SMILES)": "F[C@@H]1CCN(c2nccc(-c3cnn4ncccc34)n2)C1", "assay": "binding", "conditions": "1 µM", "remaining binding [%]": 100}
{"Structure (SMILES)": "COc1ccc2c(c1)O[C@@H](c1ccc(OC)c(OC)c1)C[C@H]2NC(=O)C1(c2ccc3c(c2)OC(F)(F)O3)CC1", "assay": "cell-free assay, competition with immobilised ligand", "conditions": "1 µM", "remaining binding [%]": 100}
{"Structure (SMILES)": "O=C(NCC1CCOCC1)c1n[nH]cc1NC(=O)c1c(F)cccc1F", "assay": "binding, competition with immobilised ligand", "conditions": "1 µM", "remaining binding [%]": 100}
{"Structure (SMILES)": "CC1=C(C#N)[C@@H](c2ccc3[nH]nc(C)c3c2)C(C#N)=C(c2ccc(Cl)cc2)N1", "assay": "cell-free assay, competition with immobilised ligand", "conditions": "1 µM", "remaining binding [%]": 100}
{"Structure (SMILES)": "CCN1CCN(Cc2ccc(C(=O)Nc3ccc(C)c(Oc4ccc5c(c4)CC(=O)N5)c3)cc2C(F)(F)F)CC1", "assay": "binding, competition with immobilised ligand", "conditions": "1 µM", "remaining binding [%]": 22}
{"Structure (SMILES)": "CNC(=O)c1ccc(Nc2ncc(C(F)(F)F)c(NCc3nccnc3N(C)S(C)(=O)=O)n2)cc1", "assay": "cell-free assay, competition with immobilised ligand", "conditions": "0.1 µM", "remaining binding [%]": 87}
{"Structure (SMILES)": "c1cnn2ncc(-c3ccnc(N4CCC45COC5)n3)c2c1", "assay": "binding", "conditions": "1 µM", "remaining binding [%]": 99}
{"Structure (SMILES)": "COc1cnc(Nc2cccc(S(N)(=O)=O)c2)nc1N1CCN(c2ccccc2)C(=O)C1", "assay": "binding, competition with immobilised ligand", "conditions": "1 µM", "remaining binding [%]": 100}
{"Structure (SMILES)": "COc1ncc2cc3ccccc3nc2c1C#N", "assay": "binding, competition with immobilised ligand", "conditions": "5 µM", "remaining binding [%]": 93}
{"Structure (SMILES)": "O=C(NCCCN1CCOCC1)c1ccc(Nc2nccc(-c3cc4ccccc4s3)n2)cc1", "assay": "binding, competition with immobilised ligand", "conditions": "1 µM", "remaining binding [%]": 76}
{"Structure (SMILES)": "C[C@H]1CCN(c2nccc(-c3cnn4ncccc34)n2)C1", "assay": "binding", "conditions": "1 µM", "remaining binding [%]": 98}
{"Structure (SMILES)": "C=CC(=O)N1CCC(C(=O)NCC(=O)N2CCN(c3nc(-c4cnc(N)nc4C(F)F)nc(N4CCOCC4)n3)CC2)CC1", "assay": "binding, competition with immobilised ligand", "conditions": "1 µM", "remaining binding [%]": 90}
{"Structure (SMILES)": "O=C(c1ccc(Nc2ncc(Cl)c(-c3cc4ccccc4s3)n2)cc1)N1CCC(N2CCCC2)CC1", "assay": "binding, competition with immobilised ligand", "conditions": "1 µM", "remaining binding [%]": 21}
